Marks after values point to notes of the source that are not given here.
Tests used:
[1] = Aqueous solubility in distilled water; assay type: physicochemical; settings: 25 ± 1 °C
[2] = Partition coefficient, n-octanol/water, shake flask method; assay type: physicochemical
[3] = test system: TNBS-induced colitis; test: TNBS-induced experimental colitis: clinical activity score rate; assay type: in vivo, Wistar rats; settings: for Clinical activity score rate, 6 d: day 6, oral treatment day 6 to 10; for Clinical activity score rate, 6 d / Clinical activity score rate, 7 d / Clinical activity score rate, 8 d / Clinical activity score rate, 9 d / Clinical activity score rate, 10 d / Clinical activity score rate, 11 d: score 0-4; for Clinical activity score rate, 7 d: day 7, oral treatment day 6 to 10; for Clinical activity score rate, 8 d: day 8, oral treatment day 6 to 10; for Clinical activity score rate, 9 d: day 9, oral treatment day 6 to 10; for Clinical activity score rate, 10 d: day 10, oral treatment day 6 to 10; for Clinical activity score rate, 11 d: day 11, after oral treatment day 6 to 10
In short: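 Male Wistar rats (200-230 g, n = 6/group), starved 48 h, given intrarectal TNBS 100 mg/kg in 50% v/v ethanol (0.25 mL) on day 3. Oral dosing days 6-10 as 1% sodium CMC suspension, equimolar to parent acid. Weight loss, stool consistency and rectal bleeding each scored 0-4 daily and averaged per group. Two-way ANOVA with Bonferroni versus disease control.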

[4] = test system: myeloperoxidase (MPO); test: TNBS-induced experimental colitis: colonic MPO activity; assay type: in vivo, Wistar rats; settings: TNBS colitis rats, day 11, oral treatment day 6 to 10
In short: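 Colon dissected on day 11 from TNBS-colitic male Wistar rats (intrarectal TNBS 100 mg/kg in 50% ethanol on day 3; oral dosing in 1% sodium CMC days 6-10; n = 6). MPO assayed by a published method, one unit degrading […] hydrogen peroxide at 25 °C. Reported as […]; one-way ANOVA with Dunnett's test.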

[5] = In vivo pharmacokinetics in plasma after oral administration; parameters: species or system Wistar rats; settings: rat
In short: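 Male Wistar rats (200-250 g, n = 6) housed in metabolic cages, fasted 24 h, water ad libitum. Single oral dose of prodrug (377.5 mg) or parent acid (270 mg) suspended in sodium CMC in saline (1 mL). Retro-orbital blood taken at 0 min, every 15 min for 1 h, bi-hourly to 12 h, and at 24 h, into EDTA tubes. Plasma quantified by HPLC against 80% human plasma calibration.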

[6] = released from SLZ in the colon; cited from earlier work
[7] = test system: chronic UC; settings: chronic UC patients ref 24; cited from earlier work

Structure (SMILES)	Aq. Solubility [1]	log Poct [2]	Clinical activity score rate, 6 d [3]	Clinical activity score rate, 7 d [3]	Clinical activity score rate, 8 d [3]	Clinical activity score rate, 9 d [3]	Clinical activity score rate, 10 d [3]	Clinical activity score rate, 11 d [3]	Minimized clinical activity score rate ([3]; oral treatment day 6 to 10)	Colonic MPO activity [4]	Time of disappearance of BBA from blood [5]	Time of first appearance of BBA in blood [5]	Time of maximum BBA in blood [5]	Fraction entering circulation by absorption from large intestine [6]	Remission rate [7]
C[C@H]1[C@H](C)CC[C@]2(C)CC[C@]3(C)C(=CC[C@@H]4[C@@]5(C)CC[C@@H](O)[C@](C)(C(=O)O)[C@@H]5CC[C@]43C)[C@H]12 [BBA, β-boswellic acid]	practically insoluble	9.3	2.77 ± 1.34	3.00 ± 1.00	2.33 ± 0.57	1.99 ± 0.66	1.33 ± 1.15	0.99 ± 1.10 ^e	79%	60.71 mU/100 mg tissue	24 h	30 min	240 min		
N[C@@H](Cc1c[nH]cn1)C(=O)O [H, L-histidine]			2.33 ± 0.67	2.55 ± 0.50	2.88 ± 0.83	2.77 ± 0.69	2.60 ± 0.82	2.00 ± 1.00^NS							
N[C@H](Cc1ccccc1)C(=O)O [P, D-phenylalanine]			2.22 ± 0.83	2.55 ± 0.50	3.16 ± 1.04	3.33 ± 1.15	2.66 ± 1.44	2.27 ± 1.13^NS							
Nc1ccc(O)c(C(=O)O)c1 [Prodrug 5-ASA, 5-aminosalicylate]														30%	
O=C(O)c1cc(/N=N/c2ccc(S(=O)(=O)Nc3ccccn3)cc2)ccc1O [SLZ, Sulfasalazine]			2.88 ± 0.83	2.44 ± 0.50	1.61 ± 1.13	1.11 ± 1.01	0.72 ± 0.75	0.38 ± 0.60 ^e		36.21 mU/100 mg tissue					75%
N[C@@H](Cc1c[nH]c2ccccc12)C(=O)O [T, L-tryptophan]			2.44 ± 0.69	2.60 ± 0.58	2.94 ± 0.82	2.66 ± 0.66	2.16 ± 1.08	1.88 ± 1.17 ^a							
N[C@@H](Cc1ccc(O)cc1)C(=O)O [TY, L-tyrosine]			2.11 ± 0.84	2.55 ± 0.50	3.22 ± 1.07	3.33 ± 1.15	2.72 ± 1.49	2.33 ± 1.45^NS							

From publication PMC5323440 (World Journal of Gastroenterology, 2017)
